For experiment [1], the system named is HeLa. Kind of experiment: Cell cycle arrest in human HeLa cells assessed as accumulation at G1 phase at 10 times IC50 after 48 hrs by flow cytometry. Format: functional. The method, boiled down:
(§1)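 HeLa cells in log phase exposed 48 h to compound in DMSO at ten times its cytotoxicity IC50. Fixed in cold 70% (v/v) EtOH, then stained 12 h at 4 °C with Triton X-100, trisodium citrate and RNase A, and filtered through nylon mesh. DNA content measured by flow cytometry gives the percentage of cells in G1, S and G2.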
(In general: Flow cytometry measures light scatter and fluorescence of single cells or particles in a stream.)

Experiment [2] concerns HeLa. Kind of experiment: Cell cycle arrest in human HeLa cells assessed as accumulation at S phase at 10 times IC50 after 48 hrs by flow cytometry. The class given is functional. Put shortly:
as §1

In the next experiment the test system is HEp-2. Kind of experiment: Cytotoxicity against human Hep2 cells after 72 hrs by sulforhodamine B assay. Format: functional, cell-based. As to conditions: HEp-2, 72 h. Put shortly: (§2)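 Cells kept in RPMI 1640 with 10% FBS at 37 °C, 5% CO2, humidified. Log-phase cells treated in triplicate at 0.16–20.0 µg/mL for 72 h. Cell density read by sulforhodamine B. Value is the dose giving 50% inhibition of control growth (ED50). Ellipticine served as positive control.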

Experiment [3] has as its system HeLa. Briefly: Cell cycle arrest in human HeLa cells assessed as accumulation at G2 phase at 10 times IC50 after 48 hrs by flow cytometry. The class given is functional. Put shortly: as §1
The subject of experiment [4] is HeLa. Kind of experiment: Cytotoxicity against human HeLa cells after 72 hrs by sulforhodamine B assay. The class given is functional, cell-based. The method, boiled down:
as §2
In general terms: In SRB staining, fixed cells bind dye roughly in proportion to their protein.

The next experiment concerns KB. Briefly: Cytotoxicity against human KB cells after 72 hrs by sulforhodamine B assay. The class given is functional, cell-based. The method, boiled down:
as §2

The structures appear in SMILES notation. Values after ≈ are worked out from the molar mass of the structure shown.

The IC50 is the concentration at which inhibition is half-maximal. Higher therefore signals weaker potency in that assay.

With `CC(=O)O[C@H](/C=C\[C@H]1CC=CC(=O)O1)C[C@@H](OC(C)=O)[C@H](C)OC(C)=O` [HYPTOLIDE], the Activity with HeLa [1] stood at 34%; in the experiment on HeLa [2], 57%; with HeLa [3], 7%. For the same compound, the IC50 in the experiment on HEp-2 was 6.2 µg/mL (≈ 16.8 µM); in the experiment on HeLa [4], 2.8 µg/mL (≈ 7.6 µM); in the experiment on KB, 3.6 µg/mL (≈ 9.77 µM).
Consider `Cc1c2ccncc2c(C)c2c1[nH]c1ccccc12` [ELLIPTECINE], for which the IC50 in the experiment with HEp-2, in the experiment with HeLa [4] and in the experiment with KB was 0.4 µg/mL (≈ 1.62 µM) in each case.
As for `CC(=O)O[C@H]([C@@H](OC(C)=O)[C@H](/C=C\[C@H]1CC=CC(=O)O1)OC(C)=O)[C@H](C)OC(C)=O` [SPICIGEROIDE], the Activity with HeLa [1] is 40%; with HeLa [2], 34%; with HeLa [3], 23%. Also, the IC50 in the experiment with HEp-2 is 9.4 µg/mL (≈ 22 µM); in the experiment on HeLa [4] it was 15.9 µg/mL (≈ 37.3 µM); in the experiment with KB, 5.4 µg/mL (≈ 12.7 µM).

Source of the values: ChEMBL document CHEMBL1151837, “Structural reassignment, absolute configuration, and conformation of hypurticin, a highly flexible polyacyloxy-6-heptenyl-5,6-dihydro-2H-pyran-2-one” (J Nat Prod, 2009).
